# Reference: ChEMBL document CHEMBL1140158, “Soluble 3',6-substituted indirubins with enhanced selectivity toward glycogen synthase kinase -3 alter circadian period” (J Med Chem, 2008)
# The source made the active and inactive calls. The calls are words filed in the database; no cut-off is given here.
# How the values were obtained:
# [1] = biological target: T1, Glycogen synthase kinase-3 (Homo sapiens, UniProt P49840+P49841); assay: Inhibition of GSK3-mediated beta-catenin phosphorylation in human SH-SY5Y cells in presence of MG132 by ELISA
# T1 sequence (P49840 whole entry, looked up): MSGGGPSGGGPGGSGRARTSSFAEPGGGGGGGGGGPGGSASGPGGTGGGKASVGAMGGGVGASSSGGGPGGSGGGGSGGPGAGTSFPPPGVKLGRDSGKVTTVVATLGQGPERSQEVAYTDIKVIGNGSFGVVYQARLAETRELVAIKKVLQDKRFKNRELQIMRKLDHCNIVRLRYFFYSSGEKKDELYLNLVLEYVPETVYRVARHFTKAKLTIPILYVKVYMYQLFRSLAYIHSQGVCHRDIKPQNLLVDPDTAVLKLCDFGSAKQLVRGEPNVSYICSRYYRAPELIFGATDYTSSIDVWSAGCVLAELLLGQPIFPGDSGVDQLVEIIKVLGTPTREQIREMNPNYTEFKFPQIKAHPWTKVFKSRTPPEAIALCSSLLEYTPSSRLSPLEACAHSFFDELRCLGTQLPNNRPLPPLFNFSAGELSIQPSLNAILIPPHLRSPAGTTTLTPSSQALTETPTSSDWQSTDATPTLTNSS
# T1 sequence (P49841 whole entry, looked up): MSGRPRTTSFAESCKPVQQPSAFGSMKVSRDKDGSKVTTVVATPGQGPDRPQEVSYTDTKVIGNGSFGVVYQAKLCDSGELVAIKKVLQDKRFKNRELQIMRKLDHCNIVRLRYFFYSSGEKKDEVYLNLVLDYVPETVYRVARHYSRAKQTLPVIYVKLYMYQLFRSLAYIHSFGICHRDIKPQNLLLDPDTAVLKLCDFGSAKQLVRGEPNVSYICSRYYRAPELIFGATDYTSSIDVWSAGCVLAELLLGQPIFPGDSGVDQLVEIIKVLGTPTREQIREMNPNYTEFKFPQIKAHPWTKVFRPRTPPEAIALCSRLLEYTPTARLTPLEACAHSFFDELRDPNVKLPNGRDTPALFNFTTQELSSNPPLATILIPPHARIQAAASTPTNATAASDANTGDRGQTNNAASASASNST
# [2] = system: Glycogen synthase kinase-3 (Sus scrofa); assay: Inhibition of pig GSK3alpha/beta
# SH-SY5Y = assay: Cytotoxicity against human SH-SY5Y cells after 48 hrs by MTS reduction assay; type: cell-based
# [3] = Inhibition of human recombinant CDK5/p25 expressed in Escherichia coli
# [4] = Lipophilicity, log D of the compound; type: physicochemical; conditions: octanol/water
# [5] = Dissociation constant, pKa of the compound; type: physicochemical
# [6] = Solubility in water; type: physicochemical
# Method in brief: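 Excess solid in double-distilled water was sonicated 5 min, then stirred overnight to equilibrium at 25 ± 0.1 °C and centrifuged. Supernatant absorbance was read at 515–518 nm and quantified against per-compound standard reference curves.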
# Rat1 = assay: Effect on circadian rhythm in Pper2::Fluc transfected Rat1 cells assessed as shortening of period length at 10 uM; type: functional, cell-based; conditions: Rattus norvegicus
# Method in brief: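 Rat-1 fibroblasts stably carrying PPer2::Fluc, grown to confluence, synchronized with 0.1 μM dexamethasone (1 h in Experimental, 2 h in legend), then moved to phenol-red-free assay medium with 0.1 mM luciferin. Compounds at 10 μM added before dish sealing and left continuously; DMSO solvent control. Luminescence recorded 4–5 days or more; period derived by regression analysis.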
# [7] = biological target: T1, Glycogen synthase kinase-3; assay: Inhibition of GSK3-mediated beta-catenin phosphorylation in human SH-SY5Y cells in presence of MG132 by Western blot analysis
compound,measurement,setting,value
Cl.O=C1Nc2cc(Br)ccc2/C1=C1/Nc2ccccc2/C1=N\OCCN(CCO)CCO,IC50,[1],320 nM
CCN(CC)CCO/N=C1/C(=C2/C(=O)Nc3cc(Br)ccc32)Nc2ccccc21,IC50,[2],35 nM
same,IC50,SH-SY5Y; sh-sy5y,78000 nM
same,IC50,[3],20 nM
O=C1Nc2cc(Br)ccc2/C1=C1/Nc2ccccc2/C1=N\OCCO,IC50,"SH-SY5Y; Homo sapiens, SH-SY5Y, 48 h",> 100000 nM
same,IC50,[3],> 10000 nM
O=C1Nc2cc(Br)ccc2/C1=C1/Nc2ccccc2/C1=N\OCCN1CCNCC1,IC50,[1],150 nM
same,IC50,SH-SY5Y; sh-sy5y,13200 nM
COCCN1CCN(CCO/N=C2/C(=C3/C(=O)Nc4cc(Br)ccc43)Nc3ccccc32)CC1,IC50,[2],11 nM
same,IC50,[3],500 nM
Cl.Cl.O=C1Nc2cc(Br)ccc2/C1=C1/Nc2ccccc2/C1=N\OCCN1CCNCC1,IC50,[1],220 nM
same,logD,[4],-0.87
same,pKa,[5],8.85
same,solubility thermodynamic,[6],1610 µg/mL
same,IC50,SH-SY5Y; sh-sy5y,5900 nM
same,IC50,[3],180 nM
CN1CCN(CCO/N=C2/C(=C3/C(=O)Nc4cc(Br)ccc43)Nc3ccccc32)CC1,IC50,[2],7 nM
same,IC50,[3],400 nM
CN(C)CCO/N=C1/C(=C2/C(=O)Nc3cc(Br)ccc32)Nc2ccccc21.Cl,logD,[4],1.69
same,pKa,[5],8.59
same,solubility thermodynamic,[6],141 µg/mL
O=C1Nc2cc(Br)ccc2/C1=C1/Nc2ccccc2/C1=N\OCCN1CCCC1,IC50,[2],26 nM
same,IC50,SH-SY5Y; sh-sy5y,5500 nM
same,IC50,[3],130 nM
O=C1Nc2cc(Br)ccc2/C1=C1/Nc2ccccc2/C1=N\OCCN1CCN(CCOCCO)CC1 [listing 1 of 2 here],Activity,Rat1,Active
O=C1Nc2cc(Br)ccc2/C1=C1/Nc2ccccc2/C1=N\OCCN1CCN(CCO)CC1,IC50,[1],700 nM
Cl.Cl.O=C1Nc2cc(Br)ccc2/C1=C1/Nc2ccccc2/C1=N\OCCN1CCN(CCOCCO)CC1,IC50,[2],33 nM
same,logD,[4],1.46
same,pKa,[5],7.58
same,solubility thermodynamic,[6],4250 µg/mL
same,IC50,"SH-SY5Y; Homo sapiens, SH-SY5Y, 48 h",97600 nM
same,IC50,[3],330 nM
Cl.Cl.O=C1Nc2cc(Br)ccc2/C1=C1/Nc2ccccc2/C1=N\OCCN1CCN(CCO)CC1,logD,[4],1.41
same,pKa,[5],7.65
same,solubility thermodynamic,[6],1140 µg/mL
O=C1Nc2cc(Br)ccc2/C1=C1/Nc2ccccc2/C1=N\OCCN(CCO)CCO,IC50,"SH-SY5Y; Homo sapiens, SH-SY5Y, 48 h",6600 nM
O=C1Nc2cc(Br)ccc2/C1=C1/Nc2ccccc2/C1=N\OCCBr,IC50,[2],140 nM
same,IC50,"SH-SY5Y; Homo sapiens, SH-SY5Y, 48 h",> 100000 nM
same,IC50,[3],> 10000 nM
Cl.O=C1Nc2cc(Br)ccc2/C1=C1/Nc2ccccc2/C1=N\OCCN1CCCC1,IC50,[2],54 nM
same,logD,[4],1.16
same,pKa,[5],9.18
same,solubility thermodynamic,[6],195 µg/mL
same,IC50,"SH-SY5Y; Homo sapiens, SH-SY5Y, 48 h",4200 nM
same,IC50,[3],100 nM
CN1CCN(CCO/N=C2/C(=C3/C(=O)Nc4cc(Br)ccc43)Nc3ccccc32)CC1.Cl.Cl,IC50,[2],5 nM
same,logD,[4],1.74
same,pKa,[5],7.65
same,solubility thermodynamic,[6],1500 µg/mL
same,IC50,"SH-SY5Y; Homo sapiens, SH-SY5Y, 48 h",5400 nM
same,IC50,[3],300 nM
O=C1Nc2cc(Br)ccc2/C1=C1/Nc2ccccc2/C1=N\OCC(O)CO (stereo unspecified),IC50,[2],34 nM
same,IC50,"SH-SY5Y; Homo sapiens, SH-SY5Y, 48 h",940 nM
same,IC50,[3],25 nM
COCCN1CCN(CCO/N=C2/C(=C3/C(=O)Nc4cc(Br)ccc43)Nc3ccccc32)CC1.Cl.Cl,IC50,[2],20 nM
same,logD,[4],1.9
same,pKa,[5],7.47
same,solubility thermodynamic,[6],570 µg/mL
same,IC50,"SH-SY5Y; Homo sapiens, SH-SY5Y, 48 h",> 100000 nM
same,IC50,[3],400 nM
O=C1Nc2cc(Br)ccc2/C1=C1/Nc2ccccc2/C1=N\OCCN1CCN(CCOCCO)CC1 [listing 2 of 2 here],IC50,[1],2900 nM
same,IC50,[2],14 nM
same,IC50,[3],310 nM
CN(CCO/N=C1/C(=C2/C(=O)Nc3cc(Br)ccc32)Nc2ccccc21)CC(O)CO (stereo unspecified),IC50,[2],67 nM
same,IC50,"SH-SY5Y; Homo sapiens, SH-SY5Y, 48 h",5800 nM
same,IC50,[3],240 nM
CCN(CC)C(=O)O/N=C1/C(=C2/C(=O)Nc3cc(Br)ccc32)Nc2ccccc21,IC50,[2],30 nM
same,IC50,"SH-SY5Y; Homo sapiens, SH-SY5Y, 48 h",> 100000 nM
same,IC50,[3],10000 nM
Cn1c(O)c(-c2[nH]c3ccccc3c2N=O)c2ccc(Br)cc21,Activity,[7],inactive
CCN(CC)CCO/N=C1/C(=C2/C(=O)Nc3cc(Br)ccc32)Nc2ccccc21.Cl,IC50,[2],27 nM
same,logD,[4],1.19
same,pKa,[5],9.38
same,solubility thermodynamic,[6],192 µg/mL
same,IC50,"SH-SY5Y; Homo sapiens, SH-SY5Y, 48 h",> 100000 nM
same,IC50,[3],40 nM
